Data reported in ChEMBL document CHEMBL3734718, “Development of new highly potent imidazo[1,2-b]pyridazines targeting Toxoplasma gondii calcium-dependent protein kinase 1” (Eur J Med Chem, 2015).

Key:
[1] = Inhibition of wild type recombinant Toxoplasma gondii CDPK1 using syntide-2 substrate after 30 mins by Kinase-Glo luminescent assay
[2] = molecular target: T1, Serine/threonine-protein kinase haspin (Homo sapiens, UniProt Q8TF76); experiment: Inhibition of human recombinant haspin kinase domain expressed in Escherichia coli BL21-KRX using histone H3 (1 to 21) peptide substrate after 30 mins by scintillation and luminescence counting method in the presence of [gamma-33P]ATP
T1 sequence (Q8TF76 whole entry): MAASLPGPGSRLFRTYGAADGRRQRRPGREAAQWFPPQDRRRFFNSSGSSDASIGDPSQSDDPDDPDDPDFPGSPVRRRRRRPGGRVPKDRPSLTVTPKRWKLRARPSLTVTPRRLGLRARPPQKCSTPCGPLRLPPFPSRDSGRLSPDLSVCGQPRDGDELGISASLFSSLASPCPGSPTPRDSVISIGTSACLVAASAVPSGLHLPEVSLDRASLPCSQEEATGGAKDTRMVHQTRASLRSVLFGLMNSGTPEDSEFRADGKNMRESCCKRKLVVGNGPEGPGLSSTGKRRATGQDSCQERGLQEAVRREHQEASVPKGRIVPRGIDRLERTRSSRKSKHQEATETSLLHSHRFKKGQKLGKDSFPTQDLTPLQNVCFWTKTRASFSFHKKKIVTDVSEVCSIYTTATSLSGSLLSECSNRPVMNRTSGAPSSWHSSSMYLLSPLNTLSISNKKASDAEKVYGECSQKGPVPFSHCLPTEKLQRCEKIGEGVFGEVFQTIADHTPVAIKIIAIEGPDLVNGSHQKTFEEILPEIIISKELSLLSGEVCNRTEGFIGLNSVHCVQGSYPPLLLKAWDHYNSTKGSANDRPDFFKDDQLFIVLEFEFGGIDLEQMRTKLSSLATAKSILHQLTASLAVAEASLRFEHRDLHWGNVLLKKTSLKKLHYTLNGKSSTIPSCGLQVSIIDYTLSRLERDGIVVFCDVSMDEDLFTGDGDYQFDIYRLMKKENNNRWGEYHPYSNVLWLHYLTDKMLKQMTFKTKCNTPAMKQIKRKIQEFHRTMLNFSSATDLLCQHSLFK

[3] = molecular target: Glycogen synthase kinase-3 (Sus scrofa, UniProt B2LUN4+I6LNT8); experiment: Inhibition of porcine brain GSK-3 alpha/beta using GS-1 substrate after 30 mins by scintillation and luminescence counting method in the presence of [gamma-33P]ATP
[4] = Cytotoxicity against HFF assessed as cell proliferation after 96 hrs by alamar blue reduction assay; type: cell-based; settings: human, HFF cells
Summary of the method: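 Non-specific toxicity to HFF host cells was measured by Alamar Blue reduction as a quantitative read-out of cell proliferation, with the CC50 derived.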

[5] = molecular target: Receptor-interacting serine/threonine-protein kinase 3 (Homo sapiens, UniProt Q9Y572); experiment: Inhibition of full length human GST-tagged RIPK3 expressed in Spodoptera frugiperda Sf9 cells after 30 mins by scintillation and luminescence counting method in the presence of [gamma-33P]ATP
[6] = molecular target: Cyclin-dependent kinase 5/CDK5 activator 1 (Homo sapiens, UniProt Q00535); experiment: Inhibition of human recombinant CDK5/P25 expressed in Escherichia coli using histone H1 substrate after 30 mins by scintillation and luminescence counting method in presence of [gamma-33P]ATP
[7] = test system: Toxoplasma gondii; experiment: Antiparasitic activity against Toxoplasma gondii RH tachyzoite expressing beta-galactosidase assessed as inhibition of tachyzoite invasion into human foreskin fibroblast host cells after 96 hrs by colorimetric microtitre assay; type: functional, organism-based
Summary of the method: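 Invasion of HFF host cells by a recombinant T. gondii strain carrying bacterial β-galactosidase was judged indirectly from parasite growth inhibition in a colorimetric microtiter format.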

[8] = Inhibition of porcine brain CK1-delta/epsilon using CKS peptide substrate after 30 mins by scintillation and luminescence counting method in presence of [gamma-33P]ATP; design: species or system Sus scrofa
[9] = Lipophilicity, log P of the compound; type: physicochemical; settings: octanol/water
[10] = Selectivity ratio of IC50 for full length human GST-tagged RIPK3 expressed in Spodoptera frugiperda Sf9 cells to IC50 for wild type recombinant Toxoplasma gondii CDPK1
[11] = Selectivity ratio of IC50 for porcine brain CK1-delta/epsilon to IC50 for wild type recombinant Toxoplasma gondii CDPK1
[12] = Selectivity ratio of IC50 for human recombinant haspin kinase domain expressed in Escherichia coli BL21-KRX to IC50 for wild type recombinant Toxoplasma gondii CDPK1; type: cell-free
[13] = Selectivity ratio of IC50 for human recombinant CDK5/P25 expressed in Escherichia coli to IC50 for wild type recombinant Toxoplasma gondii CDPK1; type: cell-free
[14] = Selectivity ratio of IC50 for porcine brain GSK-3 alpha/beta to IC50 for wild type recombinant Toxoplasma gondii CDPK1

Sequence of Cyclin-dependent kinase 5/CDK5 activator 1 (Q00535 whole entry): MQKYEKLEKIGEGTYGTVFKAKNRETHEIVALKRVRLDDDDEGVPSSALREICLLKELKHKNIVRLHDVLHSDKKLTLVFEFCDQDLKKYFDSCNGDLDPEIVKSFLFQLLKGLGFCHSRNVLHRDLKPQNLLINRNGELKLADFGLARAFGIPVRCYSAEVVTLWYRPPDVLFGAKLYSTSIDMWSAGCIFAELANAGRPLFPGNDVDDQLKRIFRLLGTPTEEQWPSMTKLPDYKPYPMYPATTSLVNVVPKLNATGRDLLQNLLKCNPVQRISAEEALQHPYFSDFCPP
Sequence of Cyclin-dependent kinase 5/CDK5 activator 1 (Q15078 whole entry, further chain): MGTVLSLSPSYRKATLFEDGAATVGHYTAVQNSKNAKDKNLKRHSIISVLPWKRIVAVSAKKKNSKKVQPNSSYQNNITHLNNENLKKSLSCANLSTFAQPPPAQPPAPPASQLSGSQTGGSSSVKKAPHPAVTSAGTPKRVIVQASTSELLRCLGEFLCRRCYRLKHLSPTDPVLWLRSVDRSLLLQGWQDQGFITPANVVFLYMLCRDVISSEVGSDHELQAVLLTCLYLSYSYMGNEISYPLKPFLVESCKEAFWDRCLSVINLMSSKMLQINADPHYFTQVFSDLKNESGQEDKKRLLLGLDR
Sequence of Receptor-interacting serine/threonine-protein kinase 3 (Q9Y572 whole entry): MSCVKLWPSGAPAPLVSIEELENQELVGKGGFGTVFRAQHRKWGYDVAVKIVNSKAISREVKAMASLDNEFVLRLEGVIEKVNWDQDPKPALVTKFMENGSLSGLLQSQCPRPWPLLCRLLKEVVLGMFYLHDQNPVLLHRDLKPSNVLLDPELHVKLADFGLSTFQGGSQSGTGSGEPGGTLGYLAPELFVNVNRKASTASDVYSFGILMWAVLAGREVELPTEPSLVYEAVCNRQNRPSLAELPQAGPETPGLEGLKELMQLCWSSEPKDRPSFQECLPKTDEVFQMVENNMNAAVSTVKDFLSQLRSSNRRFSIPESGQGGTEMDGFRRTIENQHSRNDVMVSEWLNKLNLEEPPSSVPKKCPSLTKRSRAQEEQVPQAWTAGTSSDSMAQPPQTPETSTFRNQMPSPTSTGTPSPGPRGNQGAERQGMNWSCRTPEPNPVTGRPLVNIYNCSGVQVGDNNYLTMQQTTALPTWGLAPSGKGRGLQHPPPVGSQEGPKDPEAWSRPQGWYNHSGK

| SMILES | IC50 [1] | IC50 [2] | IC50 [3] | CC50 at 96 h [4] | IC50 [5] | IC50 [6] | EC50 [7] | IC50 [8] | logP [9] | Ratio IC50 [10] | Ratio IC50 [11] | Ratio IC50 [12] | Ratio IC50 [13] | Ratio IC50 [14] |
| --- | --- | --- | --- | --- | --- | --- | --- | --- | --- | --- | --- | --- | --- | --- |
| CN1CCN(c2ccc3nc(-c4cccc5c4OCO5)c(-c4cccnc4)n3n2)CC1 | 6.5 µM | > 10 µM | > 10 µM | 35.9 µM | > 10 µM | > 10 µM | > 5 µM | > 10 µM |  |  |  |  |  |  |
| CN1CCN(c2ccc3nc(-c4ccc(-c5ccccc5)s4)c(-c4ccncc4)n3n2)CC1 | 3.58 µM | > 10 µM | > 10 µM | 6.8 µM | > 10 µM | > 10 µM | 3.07 µM | > 10 µM | 5 |  |  |  |  |  |
| CN1CCN(c2ccc3nc(-c4cccc5c4OCO5)c(-c4ccncc4)n3n2)CC1 | 0.014 µM | > 10 µM | 5.4 µM | 42.5 µM | 2.5 µM | > 10 µM | 0.1 µM | 0.37 µM |  | > 100 | 25 | > 380 | > 380 | > 380 |
| CN1CCN(c2ccc3nc(-c4cccc(-c5ccsc5)c4)c(-c4ccncc4)n3n2)CC1 | 0.5 µM | > 10 µM | 7.6 µM | 6.3 µM | 0.3 µM | > 10 µM | 0.61 µM | ≥ 10 µM | 5 |  |  |  |  |  |
| CN1CCN(c2ccc3nc(-c4cccc(-c5cccs5)c4)c(-c4ccncc4)n3n2)CC1 | 0.37 µM | > 10 µM | 10 µM | 6.7 µM | 0.27 µM | > 10 µM | 1.42 µM | 3.1 µM | 5 |  |  |  |  |  |
| CN1CCN(c2ccc3nc(-c4ccc5c(c4)OCCO5)c(-c4ccncc4)n3n2)CC1 | 0.11 µM | > 10 µM | > 10 µM | 7.6 µM | > 10 µM | > 10 µM | 0.49 µM | ≥ 10 µM | < 3 |  |  |  |  |  |
| c1cc2c(c(-c3nc4cccnn4c3-c3ccncc3)c1)OCO2 | 0.22 µM | > 10 µM | 3.5 µM | 8.2 µM | 5.5 µM | > 10 µM | 1.28 µM | 2.4 µM | 5 |  |  |  |  |  |
| COc1ccc2c(-c3nc4ccc(N5CCN(C)CC5)nn4c3-c3ccncc3)cccc2c1 | 0.5 µM | > 10 µM | > 10 µM | 20.9 µM | 1.2 µM | > 10 µM | 2.21 µM | > 10 µM |  |  |  |  |  |  |
| CN1CCN(c2ccc3nc(-c4ccc5c(c4)OCO5)c(-c4ccncc4)n3n2)CC1 | 0.15 µM | > 10 µM | > 10 µM | 17.5 µM | 7.6 µM | > 10 µM | 0.63 µM | 0.15 µM |  |  |  |  |  |  |
| CN1CCN(c2ccc3nc(-c4cccc5c4OCCO5)c(-c4ccncc4)n3n2)CC1 | 1.23 µM | > 10 µM | > 10 µM | > 50 µM | > 10 µM | > 10 µM | 0.94 µM | 2 µM |  |  |  |  |  |  |
| CN1CCN(c2ccc3nc(-c4ccc(C(=O)N5CCOCC5)cc4)c(-c4ccncc4)n3n2)CC1 | > 5 µM | > 10 µM | > 10 µM | 14.1 µM | > 10 µM | > 10 µM | > 5 µM | > 10 µM |  |  |  |  |  |  |
| COc1cccc(-c2nc3ccc(N4CCN(C)CC4)nn3c2-c2ccncc2)c1 | 0.009 µM | > 10 µM | 8.8 µM | 38 µM | ≥ 10 µM | > 10 µM | 0.05 µM | 0.4 µM |  |  |  |  |  |  |
| CN1CCN(c2ccc3nc(-c4cccc5c4OCO5)c(-c4ccccc4)n3n2)CC1 | 5.4 µM | > 10 µM | 2.2 µM | 21.9 µM | > 10 µM | > 10 µM | 1.9 µM | ≥ 10 µM |  |  |  |  |  |  |
| CN1CCN(c2ccc3nc(-c4cccc5ccccc45)c(-c4ccncc4)n3n2)CC1 | 0.008 µM | > 10 µM | > 10 µM | 21.3 µM | 0.88 µM | > 10 µM | 0.07 µM | 0.51 µM |  | > 100 | 25 | > 1000 | > 1000 | > 1000 |
| CN1CCN(c2ccc3nc(-c4cccc(-c5ccccc5)c4)c(-c4ccncc4)n3n2)CC1 | 0.44 µM | > 10 µM | > 10 µM | 10.9 µM | 0.45 µM | > 10 µM | 1 µM | > 10 µM |  |  |  |  |  |  |
| CN1CCN(c2ccc3nc(-c4cccc5c4OCO5)c(-c4ccncc4)n3c2)CC1 | 0.85 µM | > 10 µM | > 10 µM | > 50 µM | > 10 µM | > 10 µM | > 5 µM | > 10 µM |  |  |  |  |  |  |
| CCc1nc(N)nc(N)c1-c1ccc(Cl)cc1 [PYRIMETHAMINE] |  |  |  | > 50 µM |  |  | 0.34 µM |  |  |  |  |  |  |  |
| CN1CCN(c2ccc3nc(-c4ccc5ncsc5c4)c(-c4ccncc4)n3n2)CC1 | 0.4 µM | > 10 µM | > 10 µM | 17.5 µM | > 10 µM | > 10 µM | 1.66 µM | 0.95 µM |  |  |  |  |  |  |
| CCOc1ccc2c(-c3nc4ccc(N5CCN(C)CC5)nn4c3-c3ccncc3)cccc2c1 | 0.91 µM | > 10 µM | > 10 µM | 7.6 µM | 1.7 µM | > 10 µM | 1.71 µM | > 10 µM | 5 |  |  |  |  |  |
| CN1CCN(c2ccc3nc(-c4ccc(-c5ccccc5)cc4)c(-c4ccncc4)n3n2)CC1 | 3.43 µM | > 10 µM | > 10 µM | 13.7 µM | > 10 µM | > 10 µM | > 5 µM | > 10 µM |  |  |  |  |  |  |
| CN1CCN(c2ccc3nc(-c4cccc(C(=O)N5CCOCC5)c4)c(-c4ccncc4)n3n2)CC1 | 3.05 µM | 3.9 µM | > 10 µM | 6.4 µM | > 10 µM | > 10 µM | > 5 µM | > 10 µM | < 3 |  |  |  |  |  |
| CC1CN(c2ccc3nc(-c4cccc5c4OCO5)c(-c4ccncc4)n3n2)CC(C)N1C (configuration not stated) | 0.63 µM |  |  | > 50 µM |  |  | 0.63 µM |  |  |  |  |  |  |  |
